In ChEMBL document CHEMBL1944633, “A new generation of radiofluorinated pyrimidine-2,4,6-triones as MMP-targeted radiotracers for positron emission tomography” (J Med Chem, 2012):

Columns and labels:
[1] = Octanol-water partition coefficient, log D of the compound at pH 7.4 by gamma counter; format: physicochemical
In short: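 About 20 kBq radioligand shaken 1 min at room temperature in equal volumes (0.5 mL) of PBS pH 7.4 and 1-octanol. Phases separated by centrifugation (3000 rpm, 2 min). Three 100 μL samples per layer gamma-counted. log D7.4 = log(cpm octanol/cpm PBS). Two independent experiments in triplicate, mean ± standard deviation.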

Neutrophil collagenase = Neutrophil collagenase (Homo sapiens, UniProt P22894); experiment: Inhibition of MMP8 using (7-methoxycoumarin-4-yl)acetyl-Pro-Leu-Gly-Leu-(3-(2,4-dinitrophenyl)-L-2,3-diaminopropionyl)Ala-Arg-NH2 as substrate preincubated for 30 mins measured after 10 mins by fluorescence analysis
In short: (§1)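 Activated enzyme at 2 nM preincubated with inhibitor (10 pM to 1 mM) for 30 min at 37 °C in 50 mM Tris-HCl pH 7.5, 0.2 M NaCl, 5 mM CaCl2, 20 μM ZnSO4, 0.05% Brij 35. Fluorogenic peptide substrate added (10 μL of 50 μM stock to 90 μL mix). Fluorescence read at ex 330/em 390 nm. Rates taken from initial 10 min; IC50 by nonlinear regression of rate versus concentration.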

Collagenase 3 = Collagenase 3 (Homo sapiens, UniProt P45452); experiment: Inhibition of MMP13 using (7-methoxycoumarin-4-yl)acetyl-Pro-Leu-Gly-Leu-(3-(2,4-dinitrophenyl)-L-2,3-diaminopropionyl)Ala-Arg-NH2 as substrate preincubated for 30 mins measured after 10 mins by fluorescence analysis; in short: as §1
[2] = target: 72 kDa type IV collagenase (Homo sapiens, UniProt P08253); experiment: Inhibition of MMP2 using (7-methoxycoumarin-4-yl)acetyl-Pro-Leu-Gly-Leu-(3-(2,4-dinitrophenyl)-L-2,3-diaminopropionyl)Ala-Arg-NH2 as substrate preincubated for 30 mins measured after 10 mins by fluorescence analysis
In short: (§2)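 Activated enzyme at 2 nM preincubated with inhibitor (10 pM to 1 mM) for 30 min at 37 °C in 50 mM Tris-HCl pH 7.5, 0.2 M NaCl, 5 mM CaCl2, 20 μM ZnSO4, 0.05% Brij 35. Fluorogenic peptide substrate added (10 μL of 50 μM stock to 90 μL mix).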

[3] = target: Matrix metalloproteinase-9 (Homo sapiens, UniProt P14780); experiment: Inhibition of MMP9 using (7-methoxycoumarin-4-yl)acetyl-Pro-Leu-Gly-Leu-(3-(2,4-dinitrophenyl)-L-2,3-diaminopropionyl)Ala-Arg-NH2 as substrate preincubated for 30 mins measured after 10 mins by fluorescence analysis; in short: as §2
Liver [4] = experiment: Drug uptake in BALB/c mouse liver at 5 to 8 MBq measured after 60 mins by CT scanning; format: ADME; details: in vivo, 1 h
In short: (§3)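 Balb/c mice (19–27 g) under isoflurane (1.5%/0.3 L/min) on a heating pad, tail-vein catheter. 5–8 MBq radiotracer in 100 μL with 150 μL saline flush, injected iv 30 s after scan start. Dynamic list-mode small-animal PET for 60 min, iterative resolution-recovery reconstruction. CT acquired afterwards (80 μm). CT-guided volumes of interest gave time–activity curves as %ID.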

Lung = experiment: Drug uptake in BALB/c mouse lung at 5 to 8 MBq measured after 60 mins by CT scanning; format: ADME; details: in vivo, 1 h; in short: as §3
Brain = experiment: Drug uptake in BALB/c mouse brain at 5 to 8 MBq measured after 60 mins by CT scanning; format: ADME, tissue-based; details: in vivo, 1 h; in short: as §3
Serum = experiment: Stability of the compound in human serum at 5MBq measured up to 120 mins by HPLC analysis; format: ADME, cell-free; details: 2 h
In short: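 PBS-formulated radioligand (20 μL, 5 MBq) added to 200 μL human serum at 37 °C. 20 μL aliquots taken at 10, 20, 30, 60, 90 and 120 min and quenched in methanol/CH2Cl2 (1:1, 100 μL). Samples centrifuged 2 min; organic layer analysed by radio-HPLC (10–90% CH3CN/water, 0.1% TFA gradient).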

[5] = Drug uptake in BALB/c mouse urinary bladder at 5 to 8 MBq measured after 60 mins by CT scanning; format: ADME, tissue-based; details: in vivo, 1 h; in short: as §3
[6] = Drug uptake in BALB/c mouse skeleton at 5 to 8 MBq measured after 60 mins by CT scanning; format: ADME; details: in vivo, 1 h; in short: as §3
Kidney = experiment: Drug uptake in BALB/c mouse kidney at 5 to 8 MBq measured after 60 mins by CT scanning; format: ADME; details: in vivo, 1 h; in short: as §3
Liver [7] = experiment: Drug uptake in BALB/c mouse liver at 5 to 8 MBq measured after 90 to 120 mins post injection by CT scanning; format: ADME; details: in vivo
Heart = experiment: Drug uptake in BALB/c mouse heart at 5 to 8 MBq measured after 60 mins by CT scanning; format: ADME, tissue-based; details: in vivo, 1 h; in short: as §3
Intestine = experiment: Drug uptake in BALB/c mouse intestine at 5 to 8 MBq measured after 60 mins by CT scanning; format: ADME, tissue-based; details: in vivo, 1 h; in short: as §3
Liver [8] = experiment: Drug uptake in BALB/c mouse liver at 5 to 8 MBq measured after 10 to 15 mins post injection by CT scanning; format: ADME; details: in vivo
[9] = Drug uptake in BALB/c mouse gallbladder at 5 to 8 MBq measured after 60 mins by CT scanning; format: ADME, Gall bladder; details: in vivo, 1 h; in short: as §3

Chain of 72 kDa type IV collagenase (P08253 whole entry): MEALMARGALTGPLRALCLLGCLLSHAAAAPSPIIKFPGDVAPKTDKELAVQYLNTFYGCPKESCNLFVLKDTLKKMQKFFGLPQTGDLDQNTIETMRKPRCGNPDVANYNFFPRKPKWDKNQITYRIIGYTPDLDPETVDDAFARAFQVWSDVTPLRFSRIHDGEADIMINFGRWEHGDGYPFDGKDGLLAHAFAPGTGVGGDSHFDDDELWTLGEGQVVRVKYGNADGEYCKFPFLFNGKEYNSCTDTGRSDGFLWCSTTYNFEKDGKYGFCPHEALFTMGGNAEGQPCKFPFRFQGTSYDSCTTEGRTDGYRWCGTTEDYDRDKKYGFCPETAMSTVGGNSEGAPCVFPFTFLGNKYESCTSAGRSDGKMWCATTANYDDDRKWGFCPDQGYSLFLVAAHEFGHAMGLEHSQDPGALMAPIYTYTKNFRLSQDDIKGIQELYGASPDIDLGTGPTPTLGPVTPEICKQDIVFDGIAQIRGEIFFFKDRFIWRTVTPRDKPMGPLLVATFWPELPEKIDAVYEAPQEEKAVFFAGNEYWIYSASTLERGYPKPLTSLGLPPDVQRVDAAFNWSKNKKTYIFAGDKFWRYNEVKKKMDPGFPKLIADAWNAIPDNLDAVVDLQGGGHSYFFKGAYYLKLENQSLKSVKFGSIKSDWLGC
Chain of Matrix metalloproteinase-9 (P14780 whole entry): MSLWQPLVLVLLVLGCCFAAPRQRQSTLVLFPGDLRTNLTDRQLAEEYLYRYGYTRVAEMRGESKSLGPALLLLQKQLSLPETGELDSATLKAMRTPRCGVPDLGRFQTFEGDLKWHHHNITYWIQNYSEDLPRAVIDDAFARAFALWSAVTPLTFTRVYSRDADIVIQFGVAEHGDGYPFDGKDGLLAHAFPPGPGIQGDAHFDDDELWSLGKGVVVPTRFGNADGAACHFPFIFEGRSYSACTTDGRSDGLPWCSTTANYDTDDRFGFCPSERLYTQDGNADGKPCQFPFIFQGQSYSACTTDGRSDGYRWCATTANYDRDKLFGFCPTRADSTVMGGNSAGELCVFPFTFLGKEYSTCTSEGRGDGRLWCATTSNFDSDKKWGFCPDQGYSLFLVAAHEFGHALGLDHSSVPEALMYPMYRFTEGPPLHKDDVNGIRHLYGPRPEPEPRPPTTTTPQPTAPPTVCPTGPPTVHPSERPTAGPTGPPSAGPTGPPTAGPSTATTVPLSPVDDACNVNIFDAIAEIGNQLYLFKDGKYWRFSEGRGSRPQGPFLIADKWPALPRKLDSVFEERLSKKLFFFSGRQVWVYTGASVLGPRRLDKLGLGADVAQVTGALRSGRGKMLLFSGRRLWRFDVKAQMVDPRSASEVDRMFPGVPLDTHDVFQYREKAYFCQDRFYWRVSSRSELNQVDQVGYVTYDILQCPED
Chain of Neutrophil collagenase (P22894 whole entry): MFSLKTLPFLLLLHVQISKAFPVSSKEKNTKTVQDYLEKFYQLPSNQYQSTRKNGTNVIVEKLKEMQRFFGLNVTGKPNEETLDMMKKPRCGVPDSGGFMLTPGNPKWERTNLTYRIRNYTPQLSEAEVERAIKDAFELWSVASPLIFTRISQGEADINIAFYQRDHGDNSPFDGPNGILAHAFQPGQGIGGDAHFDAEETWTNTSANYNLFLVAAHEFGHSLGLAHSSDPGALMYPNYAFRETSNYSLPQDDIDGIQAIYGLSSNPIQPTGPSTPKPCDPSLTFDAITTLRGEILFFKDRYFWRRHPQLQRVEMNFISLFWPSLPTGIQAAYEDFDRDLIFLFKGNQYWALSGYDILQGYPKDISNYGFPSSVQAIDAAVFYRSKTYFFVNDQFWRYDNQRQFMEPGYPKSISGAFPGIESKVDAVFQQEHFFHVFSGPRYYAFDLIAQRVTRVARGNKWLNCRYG

Question: Which results are given for `O=C1NC(=O)C(c2ccc(Oc3ccccc3)cc2)(N2CCN(CC[18F])CC2)C(=O)N1`?
Answer: logD [1]: 2.15; IC50 (Neutrophil collagenase): 138 nM; IC50 (Collagenase 3): 645 nM

Question: With `O=C1NC(=O)C(c2ccc(Oc3ccccc3)cc2)(N2CCN(CCOCCOCCOCCNC(=O)c3ccc(F)cc3)CC2)C(=O)N1` as the compound, how does the IC50 (Neutrophil collagenase) read?
Answer: 15 nM

Question: What about the IC50 [2] of the same compound?
Answer: 5 nM

Question: What about the IC50 (Collagenase 3) of the same compound?
Answer: 16 nM

Question: And the IC50 [3]?
Answer: 4 nM

Question: For `O=C1NC(=O)C(NCc2cn(CCOCCOCCOCCOc3cccnc3F)nn2)(c2ccc(Oc3ccccc3)cc2)C(=O)N1`, which IC50 (Neutrophil collagenase) is on record?
Answer: 49 nM

Question: What about the IC50 [2] of the same compound?
Answer: 29 nM

Question: What about the IC50 (Collagenase 3) of the same compound?
Answer: 9 nM

Question: What about the IC50 [3] of the same compound?
Answer: 10 nM

Question: With `O=C1NC(=O)C(c2ccc(Oc3ccccc3)cc2)(N2CCN(CCOCCOCCOCCn3cc(CNS(=O)(=O)c4ccc(F)cc4)nn3)CC2)C(=O)N1` as the compound, how does the IC50 (Neutrophil collagenase) read?
Answer: 19 nM

Question: What about the IC50 [2] of the same compound?
Answer: 13 nM

Question: And the IC50 (Collagenase 3)?
Answer: 23 nM

Question: And the IC50 [3]?
Answer: 20 nM

Question: With `O=C1NC(=O)C(c2ccc(Oc3ccccc3)cc2)(N2CCN(CCOCCOCCOCCn3cc(COC(=O)c4ccc(F)cc4)nn3)CC2)C(=O)N1` as the compound, how does the IC50 (Neutrophil collagenase) read?
Answer: 27 nM

Question: What about the IC50 [2] of the same compound?
Answer: 22 nM

Question: What about the IC50 (Collagenase 3) of the same compound?
Answer: 7 nM

Question: What about the IC50 [3] of the same compound?
Answer: 23 nM

Question: Which logD [1] does the source give for `O=C1NC(=O)C(c2ccc(-c3ccccc3)cc2)(N2CCN(c3ccc([N+](=O)[O-])cc3)CC2)C(=O)N1` here?
Answer: 2.15

Question: And the IC50 [2]?
Answer: 23 nM

Question: What about the IC50 [3] of the same compound?
Answer: 7 nM

Question: With `O=C1NC(=O)C(c2ccc(Oc3ccccc3)cc2)(N2CCN(CCOCCOCCOCCOCCOCCOCCOCCOCc3cn(CCF)nn3)CC2)C(=O)N1` as the compound, how does the IC50 (Neutrophil collagenase) read?
Answer: 150 nM

Question: What about the IC50 [2] of the same compound?
Answer: 44 nM

Question: What about the IC50 (Collagenase 3) of the same compound?
Answer: 94 nM

Question: What about the IC50 [3] of the same compound?
Answer: 74 nM

Question: For `O=C1NC(=O)C(NCc2cn(CCOCCOCCOCCF)nn2)(c2ccc(Oc3ccccc3)cc2)C(=O)N1`, which IC50 (Neutrophil collagenase) is on record?
Answer: 48 nM

Question: And the IC50 [2]?
Answer: 64 nM

Question: What about the IC50 (Collagenase 3) of the same compound?
Answer: 87 nM

Question: And the IC50 [3]?
Answer: 41 nM

Question: What does the source list for `O=C1NC(=O)C(c2ccc(Oc3ccccc3)cc2)(N2CCN(c3cccc(F)n3)CC2)C(=O)N1`?
Answer: IC50 (Neutrophil collagenase): 129 nM; IC50 [2]: 203 nM; IC50 (Collagenase 3): 48 nM; IC50 [3]: 9 nM

Question: With `O=C1NC(=O)C(c2ccc(Oc3ccccc3)cc2)(N2CCN(CCOCCOCCOCCOCc3cn(CCOCCOCCOCCOc4cccnc4F)nn3)CC2)C(=O)N1` as the compound, how does the IC50 (Neutrophil collagenase) read?
Answer: 107 nM

Question: And the IC50 [2]?
Answer: 202 nM

Question: What about the IC50 (Collagenase 3) of the same compound?
Answer: 605 nM

Question: What about the IC50 [3] of the same compound?
Answer: 56 nM

Question: With `O=C1NC(=O)C(c2ccc(Oc3ccccc3)cc2)(N2CCN(CCOCCOCCOCCOCc3cn(CCF)nn3)CC2)C(=O)N1` as the compound, how does the IC50 (Neutrophil collagenase) read?
Answer: 58 nM

Question: And the IC50 [2]?
Answer: 58 nM

Question: And the IC50 (Collagenase 3)?
Answer: 51 nM

Question: And the IC50 [3]?
Answer: 27 nM

Question: Which results are given for `CN(Cc1cn(CCOCCOCCOCCN2CCN(C3(c4ccc(Oc5ccccc5)cc4)C(=O)NC(=O)NC3=O)CC2)nn1)S(=O)(=O)c1ccc(F)cc1`?
Answer: IC50 (Neutrophil collagenase): 15 nM; IC50 [2]: 12 nM; IC50 (Collagenase 3): 21 nM; IC50 [3]: 7 nM

Question: Which IC50 (Neutrophil collagenase) does the source give for `O=C1NC(=O)C(c2ccc(Oc3ccccc3)cc2)(N2CCN(CCOCCOCCOCCn3cc(CCCCOc4cccnc4F)nn3)CC2)C(=O)N1` here?
Answer: 116 nM

Question: And the IC50 [2]?
Answer: 52 nM

Question: What about the IC50 (Collagenase 3) of the same compound?
Answer: 40 nM

Question: What about the IC50 [3] of the same compound?
Answer: 60 nM

Question: For `O=C1NC(=O)C(c2ccc(Oc3ccccc3)cc2)(N2CCN(CCOCCOCCOCCOCc3cn(CC[18F])nn3)CC2)C(=O)N1`, which Drug uptake (Liver [4]) is on record?
Answer: Active

Question: And the logD [1]?
Answer: 0.78

Question: What about the Drug uptake (Lung) of the same compound?
Answer: Not Active

Question: What about the Drug uptake (Brain) of the same compound?
Answer: Not Active

Question: And the Stability (Serum)?
Answer: Stable

Question: And the Drug uptake [5]?
Answer: Active

Question: And the Drug uptake [6]?
Answer: Active

Question: What about the Drug uptake (Kidney) of the same compound?
Answer: Active

Question: And the Drug uptake (Liver [7])?
Answer: Active

Question: And the Drug uptake (Heart)?
Answer: Not Active

Question: And the Drug uptake (Intestine)?
Answer: Active

Question: What about the Drug uptake (Liver [8]) of the same compound?
Answer: Active

Question: And the Drug uptake [9]?
Answer: Active
